Results collected from several papers.
Each line is one published result; the experiments were not run side by side.
Target: Leukocyte tyrosine kinase receptor (LTK, Homo sapiens, UniProt P29376)

Cn1cncc1[C@](O)(COc1ccc(C#N)cc1-c1ccc(OC(F)(F)F)cc1)c1ccc(C#N)cc1  remaining binding (cell-free assay, competition with immobilised ligand; 1 µM): 91%
CC(C)(C)c1nc(-c2cccc(NS(=O)(=O)c3c(F)cccc3F)c2F)c(-c2ccnc(N)n2)s1  remaining activity (enzyme activity, inhibitor, radiometric; 1 µM): 93%
Cn1cc(-c2cc(F)cc(N3CCn4c(cc5c4CCCC5)C3=O)c2CO)cc(Nc2ccc(N3CCN(C4COC4)CC3)cn2)c1=O  inhibition (enzyme activity, inhibitor; 0.1 µM): 11%
Nc1ncc(-c2nc(N3CCOCC3)nc(N3CCOCC3)n2)c(C(F)F)n1  remaining binding (cell-free assay, competition with immobilised ligand; 10 µM): 26%
CC(C)(C)c1nc2c(s1)c1nc(N)ncc1c1ccc(NS(=O)(=O)c3c(F)cccc3F)c(F)c12  remaining activity (enzyme activity, inhibitor, radiometric; 1 µM): 90%
Cn1cc(-c2cccc(N3CCc4c(sc5c4CC(C)(C)C5)C3=O)c2CO)cc(Nc2ccncn2)c1=O  inhibition (enzyme activity, inhibitor; 1 µM): 4%
Nc1nccc(-c2c(-c3ccc(F)cc3)ncn2C2CCNCC2)n1  remaining activity (enzyme activity, inhibitor, radiometric; 0.5 µM): 97.3%
Cc1nn(C)cc1-c1nc2c(N3CCN(Cc4ccc(Cl)cc4)CC3)c(Cl)cnc2[nH]1  remaining binding (binding, competition with immobilised ligand; 1 µM): 100%
COc1ccc(OC)c2c(=S)c3ccccc3[nH]c12  remaining activity (enzyme activity, inhibitor, radiometric; 0.5 µM): 84.5%
COc1ncccc1-c1cnn2ccc(N3CCN(C(=O)OC(C)C)CC3)nc12  remaining binding (binding, competition with immobilised ligand; 1 µM): 68%
